Data: ChEMBL document CHEMBL4513216, “Probing the Open Global Health Chemical Diversity Library for Multistage-Active Starting Points for Next-Generation Antimalarials” (ACS Infect Dis, 2020)

Assay: Toxicity liver stage against HepG2, at 10uM
Assay type: cell-based
Set-up: test concentration 10 uM, cell line HepG2-A16-CD81EGFP
Conditions: human, HepG2-A16-CD81EGFP cells; read-out: INHIBITION
Outline: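 Uninfected HepG2-A16-CD81EGFP cells, 3 × 10^3 per well, 1536-well, plated on prespotted compound at 10 μM final, parasite-free screening media added to match infected plates; puromycin 10 μM positive, DMSO 0.5% negative; run in parallel with 48 h PbLuc assay at 37 °C, 5% CO2; viability by CellTiter-Glo luminescence, normalized to controls.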

SMILES | cytotoxicity at 10 µM [%]
Cc1cccc(OC2CCN(C(=O)NCc3cc[nH]n3)CC2)c1C | 7.41
Cc1nc(NC(=O)c2c(-n3cnnn3)sc3c2CCC3)sc1C | 5.95
CCCSc1nn(CCN(C)C)c2nc3sc(C)c(CC)c3c(=O)n12 | 16.4
CC(C)n1ncc2c1NC(=O)CC21C(=O)Nc2cc(Cl)cc(Cl)c21 (stereo not drawn) | 19.1
Nc1nc2c(c(NC(=O)Nc3cccc(Cl)c3)n1)CCCC2 | -2.8
O=S(=O)(c1ccc(Cl)s1)N1CCN(Cc2nc(-c3ccco3)cs2)CC1 | 47.6
CCc1cnc(N2CC[C@@H]3CN(C(=O)c4ccco4)CCO[C@@H]3C2)nc1 | 9.22
CC(C)CNc1nc2c(cc1C(=O)NCC1CC1)CCNCC2 | -2.79
CCS(=O)(=O)N1CCc2ccc(NC(=O)Nc3cccc(SC)c3)cc21 | 37.7
Cc1cc(C)n(C2=NC(NCCC(C)C)c3c(sc4c3CCCC4)N2)n1 (stereo not drawn) | 25
CCc1ccc(-c2cc(C(F)(F)F)nc(N3CCC(N)CC3)n2)cc1 | 91.5
Cc1nn(C)c2c(=O)n(C(C)C)c(NCCc3ccccc3)nc12 | 65.3
CC(C)Nc1cc(-c2c[nH]nc2C2CCN(C(=O)C3CC3)C2)ccn1 (stereo not drawn) | 85
COc1ccc(CC(=O)NC(C)c2nc3cccnc3n2C(C)C)cc1 (stereo not drawn) | -11.7
Cc1ncc(CN2CCOC(c3ccc(-c4ccccc4F)cn3)C2)s1 (stereo not drawn) | -35.7
CN(C)C(=O)C1CN(Cc2ccccn2)CCN(S(C)(=O)=O)C1 (stereo not drawn) | 26.9
Cc1cc(-c2cnc(NCc3ccncc3)nc2C(C)C)on1 | 59.7
CC(C)NC(=O)c1cc(-c2ccc(S(C)(=O)=O)cc2)c2cnn(C)c2n1 | 8.3
O=c1c(Cc2ccc(Cl)cc2Cl)c(O)ccn1CC1CC1 | 13.6
CCN1CCC(NC(=O)CNC(C)Cn2cccn2)CC1 (stereo not drawn) | 9.19
Cc1ccccc1CNc1ccc(S(N)(=O)=O)c(C(F)(F)F)c1 | 22.2
CCOCCOC(C)C(=O)Nc1nccn1Cc1ccccc1 (stereo not drawn) | 3.94

SMILES | cytotoxicity at 10 µM [%]
COCc1ccccc1NCc1csc(NC(C)=O)n1 | -1.36
O=C(NCC(=O)N1CCN(c2ccccc2)CC1)c1sccc1C1CC1 | -151
CCC(C)c1csc(NC(=O)Cc2csc(-c3nnc[nH]3)n2)n1 (stereo not drawn) | -29.6
COCC1CN(c2ccc(C#N)c(Cl)c2)CCO1 (stereo not drawn) | 4.86
CCOc1ccc(-c2nc(CN(C)Cc3c(C)noc3C)cs2)cc1 | 38.6
Cc1nc(C)c(CNC(=O)N2CCN(c3ccc(Cl)cn3)CC2)s1 | 55.8
COc1c(Cl)cccc1NCc1csc(NC(C)=O)n1 | 57.8
COC(=O)CSCc1noc(-c2ccc(C)cc2)n1 | 4.13
CC(C)N(C)C(=O)c1ccc(CNc2ccncc2Cl)cc1 | 55.8
CCc1ncc(C(=O)NCCNc2ncnc3sccc23)s1 | 49.6
O=C(NCC1(O)CCSC1)c1ccoc1 (stereo not drawn) | -12.7
CCN(CC1CN(Cc2nc(C3CC3)no2)CCO1)c1cccnn1 (stereo not drawn) | 14.9
c1cc(CNCc2ccnc(N3CCCC3)c2)c2c(c1)OCCCO2 | 26.6
O=C(CSc1nncs1)N1CCN(Cc2ccc(Cl)cc2)CC1 | 21.9
CCc1noc(C(C)N(C)CC(=O)Nc2ccc(Cl)c(C(F)(F)F)c2)n1 (stereo not drawn) | 50.1
NC(=O)c1ccc(N2CCCCC2)c(NC(=O)c2ccc(F)cc2F)c1 | -0.0472
CCc1nc(CN2CCCN(c3ncnc4ccsc34)CC2)no1 | 64.5
Cc1nc(CN2CCN(c3ncnc4ccccc34)CC2)no1 | 61.5
CC(C)(C)OC(=O)N1CCCc2ccc(NCc3cc[nH]c3)cc21 | 34.1
COc1ccccc1CN(C)C(=O)CN1CC(n2nc(C)cc2C)C1 | 21.3
CCCc1n[nH]c(C2CN(C(=O)CCCn3ccnc3C)CCO2)n1 (stereo not drawn) | 6.03
N#Cc1cnc2ccccc2c1N1CCN(C(=O)C2CCC2)CC1 | -2.3

SMILES | cytotoxicity at 10 µM [%]
CN(CCN1CCCC1=O)S(=O)(=O)CC1CCCC1 | 10.4
CC1(C)CN=C(N2CCN(CCCN3CCOCC3)CC2)S1 | -17.6
CN(CCc1cccc2ccccc12)Cc1nc(N)nc(N(C)C)n1 | 4.19
CN1CCN(C2CCN(c3ccnc(-c4ccccc4)n3)CC2)C1=O | 59.7
c1nc(NCC2(N3CCOCC3)CCSC2)c2sccc2n1 (stereo not drawn) | 59.7
O=S1(=O)CCN2C(=N1)Oc1ccc(S(=O)(=O)N3CCCC3)cc12 | 18.2
CS(=O)(=O)c1cccc(C(=O)NCC2(c3ccccc3)CC2)c1 | 1.47
Cc1ccc(-c2nc(CN(Cc3cccs3)C3CCS(=O)(=O)C3)cs2)o1 (stereo not drawn) | 11.4
CC(C)CN1CCC(NC(C)c2ccccc2-n2cccn2)CC1 (stereo not drawn) | 1.06
O=C(CN1CCCC(c2ccn[nH]2)C1)Nc1nc2c(s1)CCCC2 (stereo not drawn) | -43.3
NC(=O)c1ccc(N2CCCCC2)c(NC(=O)c2cc(Br)ccc2F)c1 | -12.9
COc1cc(CN(C)C(=O)Cc2c(C)nn(C)c2C)ccc1OC(F)F | 39.2
CC(C)NC(=O)C1CN(C(=O)N(C)C)CC12CCOCC2 (stereo not drawn) | -110
O=C(Nc1ccccc1)N1CCc2nc(C(=O)N3CCCC3)sc2CC1 | 11.3
CN(C)C(=O)CN1CCC2(COCc3cnc(-c4ccccc4)nc32)C1 (stereo not drawn) | -96.7
COc1cc(N2CC[C@@H](O)[C@@H]2Cc2ccccc2)ncn1 | -52.1
O=C1O[C@@H]2CN(c3ccccn3)C[C@@H]2N1CCCc1ccc(F)cc1 | -2.88
FC(F)(F)c1cccc(OC2CCN(Cc3c[nH]cn3)CC2)c1 | -47.8
Cc1ccc(Sc2ccc(CN3CCC4(CCCNC4=O)C3)o2)cc1 (stereo not drawn) | -3.68
CCC(NC(=O)c1cc(CC(C)C)nn1C)c1cccc(C)n1 (stereo not drawn) | -116
Clc1ccccc1C1(c2ccnc(C3CCCC3)n2)CCNCC1 | 18.2
CNc1ccnc(N(C)Cc2cc(-c3cccs3)n[nH]2)n1 | -4.57

SMILES | cytotoxicity at 10 µM [%]
COc1ccnc(CN2CCCC(CCc3ccc(F)cc3)C2)c1OC (stereo not drawn) | 50.4
CCc1nc2c(N3CCC4(CC3)CC(=O)N(CC(C)C)C4)ncnc2o1 | 16.2
Cc1nc(C2CCN(C)CC2)cc(N2CCOc3ccc(Cl)cc3C2)n1 | -5.12
CCOc1ccc2[nH]c(=O)c(CN3CCN(S(N)(=O)=O)CC3)cc2c1 | -6.39
Cc1cccnc1NCCNC(=O)c1cnc(-c2ccccn2)nc1O | 26.4
CCCNC(=O)c1ccc(S(=O)(=O)NCC2(COC)CCCC2)cc1 | -31.2
CC(C)c1cc(C(=O)NCCc2nc3c(s2)CCC3)n(C)n1 | 54.2
CCc1nc2c(NCC3COc4ccccc4C3)ncnc2o1 (stereo not drawn) | 10.5
COc1ccccc1OC1CN(C(=O)c2c(C)nc3ccc(C)cn23)C1 | -0.376
Cc1cc(C(=O)NC2CCCc3c2cnn3-c2cccc(C)c2C)[nH]n1 (stereo not drawn) | 51.4
Cc1cc(CN(C)CC2CCCN(CCc3ccc(Cl)cc3)C2)[nH]n1 (stereo not drawn) | -12.5
C=Cc1ccc(CN2C(=O)C3(CCNCC3)Nc3ccccc32)cc1 | 3.39
Cc1nc(C(=O)N2CCN(c3ccc(Cl)c(Cl)c3)CC2)cs1 | 2.35
Cc1cccc2cc(CO)c(N3Cc4cnc(C(C)(C)C)nc4C3)nc12 | 10.6
CC(C)(C)n1ncc2c1NC(=O)CC2c1cccc(F)c1 (stereo not drawn) | -8.81
Cc1ccc(-c2noc(CN3CCC(N4CCNC4=O)CC3)n2)cc1 | 31
Cc1ccc(-c2noc(CN3CC(n4cc(C)cn4)C3)n2)cc1 | -3.86
Cc1noc(NC(=O)c2cccc(Br)c2)n1 | -5.3
CCCC1CCCN(Cc2csc(-c3ncccn3)n2)CC1 (stereo not drawn) | 13.6
Cn1ncc(NCc2cccc(OCC(F)(F)F)c2)c(Cl)c1=O | 22.1
COc1c(CNCc2ccnc(N3CCCCC3)c2)c(C)nn1C | 10.1
CC1CN(CC2CCCCC2)CCN1c1ccc2nncn2n1 (stereo not drawn) | 13.8

SMILES | cytotoxicity at 10 µM [%]
Cc1nccn1CCCn1cncc1-c1ccc2c(c1)CCC(C)N2C (stereo not drawn) | -4.98
Cc1ccc(CN(CCCn2ccnc2)Cc2cc(F)ccc2F)s1 | -13.2
Clc1cccc(N[C@H]2CCCN[C@H]2Cc2ccccc2)c1 | 89.4
COc1ccc(-c2ccc(C3CNCCO3)nc2)cc1 (stereo not drawn) | -8.88
O=C(N1CCOCC1)[C@@]12CCO[C@@H]1CCN(Cc1cccc(F)c1)C2 | 10.8
CCS(=O)(=O)N1C[C@@H]2CN(Cc3cccs3)CCO[C@@H]2C1 | -138
CN(C)C(=O)c1n[nH]c2c1CN(Cc1nccs1)CC2 | -150
Fc1cccc(O[C@@H]2C[C@H]3CN(Cc4ccncc4)CCN3C2)c1 | -143
O=c1ccc2c(n1CC1CC1)CCC(NCc1cccs1)C2 (stereo not drawn) | -111
Cc1nccc(NCc2cncc3c2CCN(CC2CCOC2)C3)n1 (stereo not drawn) | -41.5
CCCS(=O)(=O)N1CCC2(CC1)CN(CC1CCOC1)c1ccccc12 (stereo not drawn) | -101
O=C(c1ccco1)N1C[C@@H]2CCN(c3cccnc3)C[C@@H]2C1 | -68.3
COCCN1CCC2(CC1)CC(N1CCOCC1)c1cc(C)ccc12 (stereo not drawn) | -106
O=C(NCc1cccnc1)[C@@H]1CC[C@@H]2[C@@H](CCN2c2ncccn2)O1 | -68
Cc1ccc(N2CCO[C@H]3CN(Cc4cccs4)C[C@H]32)nn1 | -75.6
Cc1noc([C@H]2C[C@H]3OCC[C@H]3N(C3CCC3)C2)n1 | -129
Cc1ccc(N2CCC3(CN(Cc4ccncc4)CCC3(F)F)C2)nn1 (stereo not drawn) | 28.6
O=C(O)c1c(-c2cncnc2)ncc2c1CCN(Cc1cccnc1)C2 | 10.6
c1ccc(-c2cc(CN3C[C@H]4CC[C@@H](C3)N(CC3CCC3)C4)on2)cc1 | 3.27
COc1ccc(NS(=O)(=O)C=c2[nH]c(=O)n3cccc3c2=O)cc1Cl | -1.47
